Experimental data collected from several papers.
Compare with care: the assays were run in different laboratories.
Target: Platelet-derived growth factor receptor alpha (PDGFRA, Homo sapiens, UniProt P16234)

| SMILES | assay | setting | remaining binding |
| --- | --- | --- | --- |
| Nc1ncc2c(n1)-c1c([nH]c3ccc(C#CC4CC4)cc13)CCCC2 | binding, competition with immobilised ligand | 1 µM | 76% |
| O=C(NCCCN1CCOCC1)c1ccc(Nc2nccc(-c3cc4ccccc4s3)n2)cc1 | binding, competition with immobilised ligand | 1 µM | 64% |
| COc1cccc(CNC(=O)c2nc3scc(COCc4ccc(C(=O)O)cc4)c3c(=O)[nH]2)c1 | cell-free assay, competition with immobilised ligand | 1 µM | 56.3% |
| COC(=O)Nc1nc2ccc(C(=O)c3ccccc3)cc2[nH]1 | cell-free assay, competition with immobilised ligand | 10 µM | 7.8% |
| C[C@H](c1cccc(C#N)c1)n1cc(Cl)cc(C(N)=O)c1=N | cell-free assay, competition with immobilised ligand | 1 µM | 94% |
| O=C(NCC1CCOCC1)c1n[nH]cc1NC(=O)c1c(F)cccc1F | binding, competition with immobilised ligand | 1 µM | 84% |
| Cn1cc(Cl)c2c(Oc3c(F)cc(Nc4cc(Cl)nc(N)n4)cc3F)ccnc21 | cell-free assay, competition with immobilised ligand | 0.1 µM | 98% |
| O=C(NCCCN1CCOCC1)c1ccc(Nc2ncc(Cl)c(-c3ccc(Cl)s3)n2)cc1 | binding, competition with immobilised ligand | 1 µM | 10% |
| C[C@@H]1CCN(c2nccc(-c3cnn4ncccc34)n2)C1 | binding | 1 µM | 81% |
| O=C(c1ccc(Nc2ncc(Cl)c(-c3ccc(Cl)s3)n2)cc1)N1CCC(N2CCCC2)CC1 | binding, competition with immobilised ligand | 1 µM | 3.4% |
| CCOCCn1cc(C(=O)Nc2ccc(-n3nc(-c4cccnc4)cc3C(F)(F)F)cn2)ccc1=O | cell-free assay, competition with immobilised ligand | 1 µM | 68% |
| COc1cnc(Nc2cccc(S(N)(=O)=O)c2)nc1N1CCN(c2ccccc2)C(=O)C1 | binding, competition with immobilised ligand | 1 µM | 82% |
| CN(C)c1nccc(-c2cnc3ncccn23)n1 | binding | 1 µM | 78% |
| Cc1cc(C)c(-n2ccn3nc(-c4cccnc4)cc23)cc1NC(=O)c1cc(C#N)cc(S(F)(F)(F)(F)F)c1 | cell-free assay, competition with immobilised ligand | 0.1 µM | 67.4% |
| CCN1CCN(Cc2ccc(C(=O)Nc3ccc(C)c(Oc4ccc5c(c4)CC(=O)N5)c3)cc2C(F)(F)F)CC1 | binding, competition with immobilised ligand | 1 µM | 100% |
| COCCOc1nc(-c2ccc(Cl)nc2)nc2c1CN(C(=O)c1ncn3ccccc13)CC2 | cell-free assay, competition with immobilised ligand | 0.1 µM | 100% |
| CN(CCCC(F)(F)F)c1nccc(-c2cnn3ncccc23)n1 | binding | 1 µM | 100% |
| C[C@@H]1CN(c2ccc3ncc(-c4ccc5[nH]nc(C6CC6)c5c4)n3n2)C[C@H](C)O1 | binding, competition with immobilised ligand | 0.5 µM | 76% |
| CN(C)c1nccc(-c2cnn3ncccc23)n1 | binding | 1 µM | 100% |
| CC1=C(C#N)C(c2ccc3c(c2)c(NC(=O)c2ccccc2C)nn3C)C(C#N)=C(C)N1 | cell-free assay, competition with immobilised ligand | 1 µM | 86% |
| CC1CCCN1c1nccc(-c2cnn3ncccc23)n1 (centres unmarked) | binding | 1 µM | 94% |
| FC(F)(F)Oc1cccc(-c2cnc3ccc(-c4ccncc4)nn23)c1 | cell-free assay, competition with immobilised ligand | 5 µM | 22% |
| CN(C)c1ncc(F)c(-c2cnn3ncccc23)n1 | binding | 1 µM | 67% |
| CC(C)(O)c1cncc(-c2nc3ccc(F)cc3n2C2CC2)c1 | cell-free assay, competition with immobilised ligand | 1 µM | 100% |
| N[C@@H]1CCN(c2nccc(-c3cnn4ncccc34)n2)C1 | binding | 1 µM | 100% |
| N#Cc1ccccc1CSc1nnc2c(n1)[nH]c1ccccc12 | binding, competition with immobilised ligand | 10 µM | 94% |
